Our source for the yeast fitness values is the RNAGym collection of RNA variant scans (doi:10.1126/science.aae0568).

B1: tRNA (parent)
chain: GUUCCGUUGGCGUAAUGGUAACGCGUCUCCCUCCUAAGGAGAAGACUGCGGGUUCGAGUCCCGUACGGAACG

This sample holds only a part of the variants without activity.

This series covers variants of B1. As to the kind of experiment: yeast fitness relative to wild type (ratio to wild type); higher = fitter; tRNA-Arg(CCU), competitive growth, 37 C, YPD. The procedure, abridged:
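For this measurement, the tRNA-Arg(CCU) gene was varied by chemical synthesis at a 3% per-site mutation rate across 69 sites, and each variant was placed at the native genomic locus in Saccharomyces cerevisiae. The pooled strains went through a 24-hour competition in YPD at 37°C in six parallel replicates, with amplicons from start and end populations read by 100-nucleotide paired-end sequencing. Darwinian fitness relative to wild type followed from the change in each genotype's frequency. Genotypes needed ≥ 100 starting reads, and estimates < 0.5 were set to 0.5.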
Take G25C G41C C46U C66U: the yeast fitness is at most 0.5.
As for U3A G12A U19A C60A A70C, the yeast fitness was determined as 0.569.
The result for C29G C34U A42G reads at most 0.5; that for C27G G50A C60G, 0.778; that for C4A C5G U19A C46U A69U, 0.574.
Regarding C22U C29U G39A G41A, the yeast fitness was at most 0.5.
Consider G6A C22G U53A, for which the yeast fitness is at most 0.5.
Regarding C49G G56C A70C, the yeast fitness is at most 0.5.
Regarding G10C A14C G23U C31A C33G, the yeast fitness was 0.512.
Regarding G10A A57C, the yeast fitness was determined as 0.525.
The result for C4A G6A U28G A37G reads 0.738; that for G9C U19A A20G C29U A37U C62U G67A A70C, at most 0.5.
On to C29A C34G A42C C49G G68A, for which the yeast fitness is at most 0.5.
As for C5U U35C A36G, the yeast fitness was 0.801.
As for C4G C11A U35A A45G C49U U59G G67U, the figure is at most 0.5; as for C30G A69G, at most 0.5.
With G38A C62G, the yeast fitness is 0.648.
As for G23C U26A C29G A36U, the figure is 0.68.
As for G17C C27U U53G, the figure is at most 0.5; as for U8C A15U U28A C33G, at most 0.5.
As for C11G U16C A21U C30G G50C, the figure is at most 0.5; as for C4A C5U C22U C34A C49U C62U, at most 0.5; as for A21U G41C A43C C49A C62U, at most 0.5.
For G23A C29G U64A, the yeast fitness is at most 0.5.
As to C27G A36G G68A, the yeast fitness was at most 0.5.
The result for A15U U19A A20G A40U A43U C60G C62U reads 0.518; that for C34A A37C G67C A69G, at most 0.5.
C11A A15G C22G C61U G68A: the yeast fitness was at most 0.5.
Take U13G U32A C46U: the yeast fitness was determined as 0.577.
In the case of G48C C62G A65U, the yeast fitness was at most 0.5.
The result for C30A C49A C66U reads at most 0.5; that for U2C A15C C29U, at most 0.5; that for U19G C22U C31U A40U G67A, 0.637.
For the variant C49G U53A C66U, the yeast fitness is at most 0.5.
On to C29A C60A, for which the yeast fitness was 0.616.
For the variant C11U A15C C30U A42C, the yeast fitness was at most 0.5.
The result for U16C C46G C49U reads 0.731.
The result for C5U G17A C60A reads at most 0.5; that for G9C C34A C46A G56A, at most 0.5; that for C22G G44A, 0.846.
The result for U26A C27U C29A A65G G68C reads at most 0.5; that for G18C A40G A42G C66G, at most 0.5; that for G12C G17C C22A A42C, at most 0.5.
Regarding C31U A37U C66U, the yeast fitness came out at 0.542.
As to G10A U13A C24U A45C A65G C66G, the yeast fitness is at most 0.5.
As for C27U C30U C34A C62A, the figure is at most 0.5.
As for A14G C29G A36U C46G, the figure is at most 0.5.
As for U7G U54C C66A, the yeast fitness was at most 0.5.
The result for U47A C61G reads 0.69; that for C24U C31G U54C C62G, at most 0.5; that for G48A C66U, 0.97.
The result for A15G G52A G67U reads at most 0.5.
The result for C11G A15U C24G A40G reads at most 0.5; that for U35A C46A C55A A69U, at most 0.5.
For the variant U2A U47A A65C, the yeast fitness was at most 0.5.
Turning to U2C U35C, the yeast fitness is 0.829.
As for A20C G38A A57U, the figure is at most 0.5; as for A14G G18A, 0.63; as for U2A U16G A69C, 0.85.
The result for C29A C33U U47A A57U reads at most 0.5; that for C29U A43U, 1.04; that for G6A G9C A14G, at most 0.5.
The result for U16A G39A C46U A57U G67A reads at most 0.5; that for C11G A42U A43C C55A C66A, at most 0.5; that for A20U A57U, 0.762.
Turning to C22U C46A G67A, the yeast fitness is 0.657.
For U7G G12A G25A C33G G58A G67A, the yeast fitness was at most 0.5.
C31U G41A A69U: the yeast fitness amounted to 0.808.
In the case of C5A A40U C60U C61G, the yeast fitness was 0.525.
As for C24A C33A C49U U54G G56A, the figure is at most 0.5; as for G12C A14C C60G, 0.618.
As to C4G U13A G68C, the yeast fitness is 0.541.
As for U8A A40C C46U G52A, the figure is at most 0.5; as for C27U A37U A65U, 0.591.
As for U3A A14U G50A A69C, the figure is at most 0.5; as for C5G C11A A14G G25C C29G C60G, at most 0.5.
For the variant U32G A40C, the yeast fitness was 0.692.
The result for C11U G17A U35A G38A C61G reads at most 0.5.
On to G23C A37G C66A, for which the yeast fitness is at most 0.5.
The result for A14C U47C A57C reads at most 0.5; that for A14G C24G C31U C66G, at most 0.5; that for C24A A43C, 0.55.
The result for G17C A37G A40C reads 0.619.
For the variant C4G C5U G39A G44C, the yeast fitness is at most 0.5.
Take U19A U26C C30A A43C: the yeast fitness was at most 0.5.
In the case of C11G A14U C34A A57G, the yeast fitness was found to be 0.642.
As for G6C G9A A21U U28G C34U A45C, the figure is at most 0.5; as for A42G G44C U59A, 0.537.
As for U13A A20U A37C, the figure is 0.557.
As for A20G C27G U35G, the figure is at most 0.5; as for U13C G23C A36C G39A, 0.611; as for U8C A42G G51U A57U, at most 0.5.
A20G G63A A70G: the yeast fitness worked out at 0.634.
The result for A14C A45U G50C G68C reads at most 0.5; that for U54C G68C, 0.776.
For C11G A14G A20U C27G C29U C62U, the yeast fitness was at most 0.5.
As for G6C A20C U35C A40G A42U G58A G63A G67A, the figure is at most 0.5.
U2C C11A C22G G41A A43C G51C: the yeast fitness was at most 0.5.
The result for A15G G17A C49U reads 0.687; that for C11G A20C C24U A36C U47A, 0.61.
As for U19G C55G C66U, the figure is 0.536; as for G9A G38A A69C, 0.724.
As for C11U G25A C29U G67A A70U, the figure is at most 0.5; as for U3C C62U A69C, 0.756; as for C5G A70U, 0.812.
Consider C24A G25A U35A, for which the yeast fitness is at most 0.5.
The result for C46G C61G C62A reads at most 0.5; that for C11A A20G G39A G51A U53A C66U, at most 0.5; that for C5U G9A C49A, 0.513.
As for U16C G18C A42G, the figure is at most 0.5; as for C33U G56A C61G C66U, at most 0.5.
For C24A A36G A42G A43G G48A, the yeast fitness was at most 0.5.
As for U16C A40C A57U, the figure is 0.575; as for C5U U28G C29U G50C, at most 0.5.
For the variant A15C A20C C55U, the yeast fitness is at most 0.5.
For the variant G10A C34G, the yeast fitness was at most 0.5.
The result for U2C G10A G12A G18C C33U A69C reads at most 0.5; that for G9A U28C, 0.855.
On to C24A U26G A43C C60U C62G G63A C66G A69G, for which the yeast fitness is at most 0.5.
Consider G6A C29A C31G G67A, for which the yeast fitness was at most 0.5.
On to A20C C27U G67U, for which the yeast fitness turned out to be 0.674.
As for C11U A36C C46G, the figure is at most 0.5; as for C22A C27G A36G, at most 0.5.
As to A69G A70G, the yeast fitness came out at 1.02.
The result for C11U U19A U32A A37U reads at most 0.5.
Take A15G G18A C46U: the yeast fitness stood at 0.645.
The result for A21C A37G C49A C60G C66A reads at most 0.5; that for G12A U19C A21U A45U G50A G68C A69U, at most 0.5.
For A57C U59C, the yeast fitness was found to be 0.613.
With A40G C62U C66G A69C, the yeast fitness was at most 0.5.
Turning to A20U U54C G63U, the yeast fitness is at most 0.5.
As to U26G C29U A65U, the yeast fitness was at most 0.5.
As for G6A A20C C66A, the yeast fitness came to 0.549.
The result for C4G G17A C30U G56A reads at most 0.5.
Turning to C4U C11A C22U A42U, the yeast fitness is 0.577.
The result for G12C U13C U16A reads 0.704; that for U13A U53A, 0.59.
As for U28A C29G C33A A42U A70U, the figure is 0.531.
As for A20U G67A, the yeast fitness was 0.657.
Regarding U54A A57C, the yeast fitness came to 0.555.
In the case of A20C C22G C60A, the yeast fitness was at most 0.5.
As to A45G G67A, the yeast fitness was 0.961.
Take C5G U53G C60A: the yeast fitness is at most 0.5.
As for C5G G6A, the figure is 0.659; as for G6A A20G C49A, 0.616; as for C22G A45G C46U, 0.644.
As for C4G A21U U28A C30G, the figure is at most 0.5; as for C22G C27G C29G C34A A36G A43U A65U, at most 0.5; as for C30A G38A G52A C55A A65C, at most 0.5.
For the variant C24U A45G, the yeast fitness worked out at 1.03.
As for G9C A15G A21U G56A A57G G67A, the figure is 0.593; as for G10C C24U C34U A36U C46A A69C, at most 0.5.
As for G23A C55A, the figure is at most 0.5.
Regarding U7A C46G C61U, the yeast fitness was found to be 0.601.
As to U7G G12A, the yeast fitness was found to be 0.816.
Take G12A A21G A40U: the yeast fitness is 0.564.
As for G25A C31U, the figure is 0.923; as for A21U U26A A37C C62G, at most 0.5; as for C30G A36U, 0.538.
With U8C A14U C22G C30U, the yeast fitness was determined as 0.581.
As for C4G C33G A65U, the figure is 0.605; as for U16A C30G A37C, at most 0.5.
The result for C24U C33G C34U A57U reads 0.583; that for C29U C30A U59G, at most 0.5; that for C27G U28A C30G C31U G68C A70C, at most 0.5.
The result for G9A A14U G48C reads at most 0.5.
With G18C A43C, the yeast fitness was 0.719.
